This experiment relates to U937 deltaST FPR, LDV-FITC VLA-4 binding, flow cytometry. Kind of experiment: GTPase hits reducing LDV-FITC binding to VLA-4 – U937 deltaST FPR cells, flow cytometry, mechanism study for Ras-related GTPase inhibitor project (AID 602148). To be noted: at 50 µM; active compounds read high. Summed up: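 System: deltaST-FPR-expressing U937 cells. Reagent: LDV-FITC VLA-4 ligand ~4 nM, sub-saturating, plus fMLFF 100 nM. Times: flow acquisition 1024 s at 37 °C, compounds after plateau. Measured by: flow cytometry, mean channel fluorescence of bound LDV-FITC. Read-out: LDV-FITC binding decline over time, graded none, weak, strong.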
In general terms: Flow cytometry measures light scatter and fluorescence of single cells or particles in a stream.

Active and inactive are the calls of the source.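 Rule for the calls: active = a drop over time in fluorescent ligand binding to the VLA-4 integrin, graded weak or strong, level 1 or 2; inactive = no binding drop, level 0.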

For `CC1(C)Cc2c(sc(NC(=S)NC(=O)c3ccc(Br)cc3)c2C(=O)O)CO1`, the VLA-4 affinity decrease level (0-2) was 2.

For the compound `COc1ccc(C(=O)NC(=S)Nc2sc3c(c2C(=O)O)CC(C)(C)OC3)cc1`, the VLA-4 affinity decrease level (0-2) is 1.

Consider `CC1(C)Cc2c(sc(NC(=S)NC(=O)c3cccc(F)c3)c2C(=O)O)CO1`, for which the VLA-4 affinity decrease level (0-2) was 1.

`CCC1(C)Cc2c(sc(NC(=S)NC(=O)c3ccccc3)c2C(=O)O)CO1` (stereo not drawn): the VLA-4 affinity decrease level (0-2) is 0 (inactive).

In the case of `CC1(C)Cc2c(sc(NC(=S)NC(=O)c3cccc(Br)c3)c2C(=O)O)CO1`, the VLA-4 affinity decrease level (0-2) is 2.

`COc1ccccc1C(=O)NC(=S)Nc1sc2c(c1C(=O)O)CC(C)(C)OC2`: the VLA-4 affinity decrease level (0-2) is 1.

For `CC1(C)Cc2c(sc(NC(=S)NC(=O)c3ccccc3F)c2C(=O)O)CO1`, the VLA-4 affinity decrease level (0-2) is 0 (inactive).

Take `COc1cccc(C(=O)NC(=S)Nc2sc3c(c2C(=O)O)CC(C)(C)OC3)c1`: the VLA-4 affinity decrease level (0-2) is 2.

On to `O=C(NC(=S)Nc1sc2c(c1C(=O)O)CC1(CCCC1)OC2)c1ccccc1`, for which the VLA-4 affinity decrease level (0-2) was 0 (inactive).

For the compound `CC1(C)Cc2c(sc(NC(=S)NC(=O)c3ccco3)c2C(=O)O)CO1`, the VLA-4 affinity decrease level (0-2) is 0 (inactive).

Consider `CC1(C)Cc2c(sc(NC(=S)NC(=O)c3ccccc3Br)c2C(=O)O)CO1`, for which the VLA-4 affinity decrease level (0-2) was 2.

Turning to `CC1(C)Cc2c(sc(NC(=S)NC(=O)c3cccs3)c2C(=O)O)CO1`, the VLA-4 affinity decrease level (0-2) is 0 (inactive).

Consider `CC(C)(C)C1Cc2c(sc(NC(=S)NC(=O)c3ccccc3)c2C(=O)O)CO1` (stereo not drawn), for which the VLA-4 affinity decrease level (0-2) was 0 (inactive).

With `CC1(C)Cc2c(sc(NC(=S)NC(=O)c3ccc(F)cc3)c2C(=O)O)CO1`, the VLA-4 affinity decrease level (0-2) is 0 (inactive).

For the compound `Cc1ccc(C(=O)NC(=S)Nc2sc3c(c2C(=O)O)CC(C)(C)OC3)cc1`, the VLA-4 affinity decrease level (0-2) is 0 (inactive).

In the case of `CC1(C)Cc2c(sc(NC(=S)NC(=O)C3CCCCC3)c2C(=O)O)CO1`, the VLA-4 affinity decrease level (0-2) is 1.

Turning to `Cc1cccc(C(=O)NC(=S)Nc2sc3c(c2C(=O)O)CC(C)(C)OC3)c1`, the VLA-4 affinity decrease level (0-2) is 0 (inactive).

For `Cc1ccccc1C(=O)NC(=S)Nc1sc2c(c1C(=O)O)CC(C)(C)OC2`, the VLA-4 affinity decrease level (0-2) is 0 (inactive).

Source of the values: PubChem BioAssay AID602148 (NMMLSC, 2011).
